Results taken from article PMC3417419 (British Journal of Pharmacology, 2012).
Like-named read-outs stand apart in the source and are kept apart here.

Experiments:
[1] = biological target: GluN1/GluN2A NMDA receptors (Rattus norvegicus, UniProt P35439+Q00959); assay: Two-electrode voltage-clamp; assay type: cell-based; conditions: for mean dose ratio (r): two-point glycine curves
[2] = biological target: GluN1/GluN2B NMDA receptors (Rattus norvegicus, UniProt P35439+Q00960); assay: Two-electrode voltage-clamp; assay type: cell-based; conditions: for antagonism of glutamate/glycine-evoked responses: TCN 213 10 µM
rat cortical neurones = assay: NMDA-induced excitotoxicity assay in cortical cultures; assay type: cell-based; conditions: NMDA 40 µM + glycine […], 1 h, DIV 7–10, assessed at 24 h
Summary of the method: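 Cortical neurones from E21 Sprague–Dawley rat embryos, grown in Neurobasal-A with B27, 1% rat serum and glutamine; AraC added at DIV 4. Before the assay, cultures moved to glycine-free non-trophic medium (10% MEM in HEPES salt-glucose medium). […] After 24 h, DAPI-stained pyknotic nuclei counted as percentage of total nuclei.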

[3] = biological target: GluN1/GluN2A and GluN1/GluN2D NMDA receptors; conditions: ref Chen et al., 2008; cited from earlier work
[4] = test system: GluN2A- and GluN2B-containing NMDA receptors; conditions: cited from earlier work
native NMDA receptors = assay: Whole-cell NMDA-evoked currents in cultured rat cortical neurones; assay type: cell-based; conditions: for block of NMDA receptor-mediated currents, subset with greatest ifenprodil block: n= 7 cells
GluN1 subunit = conditions: ref Bettini et al. (2010); cited from earlier work
[5] = test system: GluN1/GluN2B NMDA receptors; conditions: non-competitive antagonist, block 'at most'; no reference given; cited from earlier work
[6] = TCN 213 30 µM, NMDA 50 µM + glycine 3 µM

Chain of GluN1/GluN2A NMDA receptors (Q00959 23-1464, other chains not shown): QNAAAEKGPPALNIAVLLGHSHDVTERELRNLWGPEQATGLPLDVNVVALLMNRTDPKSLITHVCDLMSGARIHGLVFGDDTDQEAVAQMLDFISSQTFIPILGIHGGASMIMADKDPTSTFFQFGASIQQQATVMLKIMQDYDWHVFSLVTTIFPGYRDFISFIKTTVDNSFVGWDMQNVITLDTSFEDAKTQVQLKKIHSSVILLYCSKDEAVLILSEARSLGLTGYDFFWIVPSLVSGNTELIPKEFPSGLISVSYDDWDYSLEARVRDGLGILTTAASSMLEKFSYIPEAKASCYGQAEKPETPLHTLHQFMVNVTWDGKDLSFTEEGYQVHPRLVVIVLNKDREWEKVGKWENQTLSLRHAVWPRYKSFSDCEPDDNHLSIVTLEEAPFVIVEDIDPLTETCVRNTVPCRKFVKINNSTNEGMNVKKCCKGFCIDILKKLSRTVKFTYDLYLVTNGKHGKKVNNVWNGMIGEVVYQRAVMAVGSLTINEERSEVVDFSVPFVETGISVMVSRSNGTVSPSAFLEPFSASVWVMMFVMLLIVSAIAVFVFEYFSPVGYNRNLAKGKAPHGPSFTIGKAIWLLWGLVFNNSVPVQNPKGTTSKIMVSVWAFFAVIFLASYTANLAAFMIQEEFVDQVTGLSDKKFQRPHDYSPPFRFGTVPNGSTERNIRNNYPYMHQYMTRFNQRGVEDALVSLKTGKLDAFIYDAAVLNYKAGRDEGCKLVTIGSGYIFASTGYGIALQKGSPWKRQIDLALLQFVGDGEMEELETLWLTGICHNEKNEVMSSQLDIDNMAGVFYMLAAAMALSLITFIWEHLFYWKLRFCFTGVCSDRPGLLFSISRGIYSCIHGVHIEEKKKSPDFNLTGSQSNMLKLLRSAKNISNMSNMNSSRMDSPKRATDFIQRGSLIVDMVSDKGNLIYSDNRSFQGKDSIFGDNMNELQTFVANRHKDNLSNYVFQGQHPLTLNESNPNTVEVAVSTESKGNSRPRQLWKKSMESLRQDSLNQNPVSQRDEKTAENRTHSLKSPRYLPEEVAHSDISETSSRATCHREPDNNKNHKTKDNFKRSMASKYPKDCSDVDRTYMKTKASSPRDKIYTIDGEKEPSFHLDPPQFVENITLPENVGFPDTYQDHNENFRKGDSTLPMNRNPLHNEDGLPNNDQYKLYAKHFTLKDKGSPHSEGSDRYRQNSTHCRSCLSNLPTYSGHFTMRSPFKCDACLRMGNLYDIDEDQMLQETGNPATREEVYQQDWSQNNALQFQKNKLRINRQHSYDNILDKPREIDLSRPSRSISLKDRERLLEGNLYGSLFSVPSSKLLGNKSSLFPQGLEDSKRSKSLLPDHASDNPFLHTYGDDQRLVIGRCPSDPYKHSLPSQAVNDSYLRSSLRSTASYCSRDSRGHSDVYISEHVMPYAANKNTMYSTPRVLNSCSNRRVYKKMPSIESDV
Chain of GluN1/GluN2B NMDA receptors (Rattus norvegicus, UniProt P35439+Q00960) (Q00960 27-1482, other chains not shown): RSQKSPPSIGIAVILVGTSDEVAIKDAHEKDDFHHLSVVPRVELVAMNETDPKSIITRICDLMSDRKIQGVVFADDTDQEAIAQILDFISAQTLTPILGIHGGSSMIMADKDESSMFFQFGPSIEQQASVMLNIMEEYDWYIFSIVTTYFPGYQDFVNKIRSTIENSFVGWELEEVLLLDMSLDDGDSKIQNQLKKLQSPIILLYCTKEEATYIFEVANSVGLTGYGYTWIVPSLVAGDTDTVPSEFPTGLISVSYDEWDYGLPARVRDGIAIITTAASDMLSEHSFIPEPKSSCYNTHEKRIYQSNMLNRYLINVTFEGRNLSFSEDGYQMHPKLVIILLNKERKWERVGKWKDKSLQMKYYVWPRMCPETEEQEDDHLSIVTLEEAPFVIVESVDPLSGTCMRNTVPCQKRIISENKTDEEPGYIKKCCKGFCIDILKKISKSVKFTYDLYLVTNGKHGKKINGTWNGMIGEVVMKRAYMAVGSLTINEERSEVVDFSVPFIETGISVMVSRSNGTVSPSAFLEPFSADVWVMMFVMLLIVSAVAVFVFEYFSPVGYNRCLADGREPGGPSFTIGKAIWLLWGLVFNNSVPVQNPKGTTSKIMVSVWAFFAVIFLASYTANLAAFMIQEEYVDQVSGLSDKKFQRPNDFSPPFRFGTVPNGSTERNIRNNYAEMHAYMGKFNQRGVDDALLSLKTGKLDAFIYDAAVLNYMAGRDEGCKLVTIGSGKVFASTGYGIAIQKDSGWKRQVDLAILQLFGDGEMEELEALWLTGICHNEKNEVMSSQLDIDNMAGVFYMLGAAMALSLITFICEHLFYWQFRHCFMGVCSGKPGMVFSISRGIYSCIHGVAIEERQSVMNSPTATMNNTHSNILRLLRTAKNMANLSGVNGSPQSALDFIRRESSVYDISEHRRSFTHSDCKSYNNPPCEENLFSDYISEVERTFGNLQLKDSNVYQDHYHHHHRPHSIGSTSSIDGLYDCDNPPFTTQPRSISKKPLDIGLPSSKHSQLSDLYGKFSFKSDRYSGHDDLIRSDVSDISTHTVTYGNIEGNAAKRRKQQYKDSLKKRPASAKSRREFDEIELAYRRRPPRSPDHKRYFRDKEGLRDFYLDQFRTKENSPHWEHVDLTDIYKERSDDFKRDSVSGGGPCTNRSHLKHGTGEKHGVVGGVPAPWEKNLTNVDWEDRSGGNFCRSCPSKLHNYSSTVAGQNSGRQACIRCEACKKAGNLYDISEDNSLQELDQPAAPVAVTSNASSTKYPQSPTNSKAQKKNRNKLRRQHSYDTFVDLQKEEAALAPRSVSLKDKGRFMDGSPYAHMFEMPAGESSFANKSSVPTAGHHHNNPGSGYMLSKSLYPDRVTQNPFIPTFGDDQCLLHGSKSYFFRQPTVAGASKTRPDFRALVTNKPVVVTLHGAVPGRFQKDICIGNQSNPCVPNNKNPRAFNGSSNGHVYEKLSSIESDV

O=C(O)c1cc(=O)c2c(Cl)cc(Cl)cc2[nH]1 [5,7 DCKA, 5,7 dichlorokynurenic acid]
IC50 ([1]; read-out: Antagonist IC50, [gly]= 0.1 EC50 ([…] glycine) + 100 µM glutamate): 130 ± 10 nM | IC50 ([1]; read-out: Antagonist IC50, [gly]= 10 EC50 (15 µM glycine) + 100 µM glutamate): 4100 ± 300 nM | IC50 ([1]; read-out: Antagonist IC50, [gly]= EC50 ([…] glycine) + 100 µM glutamate): 420 ± 30 nM | IC50 ([2]; read-out: Antagonist IC50): 74 ± 10 nM | IC50 ([2]; read-out: Antagonist IC50, [gly]= 10 EC50): 4100 ± 400 nM | IC50 ([2]; read-out: Antagonist IC50, [gly]= EC50): 490 ± 10 nM | NMDA-induced cell death (pyknotic nuclei) versus NMDA alone (rat cortical neurones; 5,7 DCKA 10 µM): reduced significantly | KB values at GluN1/GluN2A versus GluN1/GluN2D (Schild analysis) [3]: indistinguishable

[N-]=[N+]=Nc1ccc(CC(=O)NC2CC(C(=O)O)Nc3cc(Cl)cc(Cl)c32)cc1 (centres unmarked) [CGP-61594]
potency at GluN1/GluN2B compared with GluN1/GluN2A NMDA receptors ([4]; more potent at GluN1/GluN2B, ref Honer et al., 1998): 10 fold

O=C(Nc1ccccc1)N[C@@H]1C[C@@H](C(=O)O)Nc2cc(Cl)cc(Cl)c21 [L-689 560]
selectivity for GluN2A- over GluN2B-containing NMDA receptors ([4]; ref Hess et al., 1996): 5 fold

O=C(CSc1nnc(NCc2ccccc2)s1)NCC1CCCCC1 [TCN 213, N-(cyclohexylmethyl)-2-({5-[(phenylmethyl)amino]-1,3,4-thiadiazol-2-yl}thio)acetamide]
mean dose ratio (r) ([1]; 10 µM TCN 213, glutamate 100 µM): 5.20 ± 0.79 | mean dose ratio (r) ([1]; 30 µM TCN 213, glutamate 100 µM): 17.22 ± 1.69 | Schild plot slope, 'free' fit ([1]; 95% confidence interval 0.94–1.31): 1.13 | IC50 ([1]; Antagonist IC50, [gly]= 0.1 EC50 ([…] glycine) + 100 µM glutamate): 550 ± 50 nM | IC50 ([1]; Antagonist IC50, [gly]= 10 EC50 (15 µM glycine) + 100 µM glutamate): 40000 ± 3500 nM | IC50 ([1]; Antagonist IC50, [gly]= EC50 ([…] glycine) + 100 µM glutamate): 3500 ± 50 nM | block of glutamate/glycine-evoked current ([1]; TCN 213 10 µM, glutamate 100 µM, glycine 150 nM (0.1 × EC50)): Almost complete block | block of glutamate/glycine-evoked current ([1]; TCN 213 10 µM, glutamate 100 µM, glycine 15 µM (10 × EC50)): substantially less block | dependence of antagonism on glutamate concentration ([1]; TCN 213 10 µM, glycine 50 µM, glutamate 0.1, 1, 10 × EC50): not dependent on the glutamate concentration | expected block of current for a purely GluN2A-containing population ([1]; TCN 213 10 µM, glycine […], read from Figure 2A): around 75% | mean block of NMDA-evoked current [1, 6]: 78 ± 4% | reduction in amplitude of current response, example trace ([1]; TCN 213 30 µM, NMDA 50 µM + glycine 3 µM, single oocyte): approximately 75% | selectivity GluN1/GluN2A over GluN1/GluN2B ([1]; from IC50 values at glycine = EC50): around 100 fold | surmountability of antagonism by increasing glycine ([1]; glutamate 100 µM, glycine 50 µM and above): surmountable | concentration predicted to block fully the response ([1]; glycine 10 times EC50, extrapolation of Figure 2A): around 1 mM | IC50 [2]: > 300000 nM | antagonism of glutamate/glycine-evoked responses ([2]; 50 µM glycine, three glutamate concentrations): no antagonism | antagonism of glutamate/glycine-evoked responses ([2]; glycine low (0.1 × EC50)): only modestly antagonized | mean block of NMDA-evoked current [2, 6]: 2 ± 0.5% | inhibition of currents ([2]; TCN 213 30 µM, glycine 1 and 10 times EC50): negligible inhibition | average inhibition of NMDA receptor-mediated currents (native NMDA receptors; TCN 213 10 µM, DIV 7–10, NMDA 50 µM + glycine […], −70 mV): 2 ± 3% | block of NMDA receptor-mediated currents, subset with greatest ifenprodil block (native NMDA receptors; TCN 213 10 µM, DIV 7–10): 4 ± 2% | displacement of the GluN1 ligand MDL 105 519 (GluN1 subunit): failed to displace

CC(C(O)c1ccc(O)cc1)N1CCC(Cc2ccccc2)CC1 (centres unmarked) [ifenprodil]
reduction of NMDA + glycine evoked current, example cell (native NMDA receptors; ifenprodil 3 µM, 7 DIV pyramidal cell, NMDA 50 µM + glycine […]): around 75% | average block of NMDA receptor-mediated currents (native NMDA receptors; ifenprodil 3 µM, DIV 7–10, NMDA 50 µM + glycine […], −70 mV): 72 ± 2% | block of NMDA receptor-mediated currents, subset with greatest ifenprodil block (native NMDA receptors; ifenprodil 3 µM, DIV 7–10): 78 ± 1% | NMDA-induced cell death (pyknotic nuclei) versus NMDA alone (rat cortical neurones; ifenprodil 3 µM): reduced significantly | maximal block of current [5]: 75–80%
